ChEMBL document CHEMBL4316599, “Synthesis, in vitro and in vivo biological evaluation of substituted 3-(5-imidazo[2,1-b]thiazolylmethylene)-2-indolinones as new potent anticancer agents” (Eur J Med Chem, 2019)
Activity calls are given as the source filed them. The calls are words filed in the database; no cut-off is given here.

Experiments:
K562 [1] = assay: Cytotoxicity against human K562 cells after 48 hrs by SRB assay; format: functional, cell-based
K562 [2] = assay: Cell cycle arrest in human K562 cells assessed as mitotic index at IC50 by Giemsa staining-based assay (reference value: 3%); format: functional
K562 [3] = assay: Cell cycle arrest in human K562 cells assessed as mitotic index at 5 times IC50 by Giemsa staining-based assay (reference value: 3%); format: functional
K562 [4] = assay: Cell cycle arrest in human K562 cells assessed as mitotic index at 10 times IC50 by Giemsa staining-based assay (reference value: 3%); format: functional
B16-BL6 = assay: Antitumor activity mouse B16-BL6 cells implanted in C57BL/6 mouse assessed tumor growth inhibition at 30 mg/kg, ip dosed every other day for 18 days relative to control; format: functional; details: 432 h, read-out: TGI
In short: (§1)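 Syngeneic allograft: C57BL/6 mice, six weeks old, given 2.5×10^5 BL6-B16 or E0771 cells subcutaneously in the dorsolateral flank in PBS. Dosing began at about 100 mm³. Test compound or reference was given intraperitoneally every other day in 50 μL DMSO, with DMSO vehicle controls. Tumor volume was compared with the vehicle group, 5 animals per group, mean ± SEM, by 2-way ANOVA with Bonferroni correction.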

E0771 = assay: Antitumor activity mouse E0771 cells implanted in C57BL/6 mouse assessed tumor growth inhibition at 30 mg/kg, ip dosed every other day for 20 days relative to control; format: functional; details: 480 h, read-out: TGI; in short: as §1
K562 [5] = assay: Cytotoxicity against human K562 cells after 16 hrs by SRB assay; details: K562, 16 h
CNS carcinoma cell = assay: Cytotoxicity against human CNS cancer cells after 48 hrs by SRB assay; format: functional
In short: (§2)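 NCI-60 screen: single-dose pass at 10^-5 M, then a five-concentration assay from 10^-9 to 10^-4 M (highest 100 μM). Exposure was 48 h under standard NCI protocols. GI50, TGI and LC50 were derived per cell line and averaged by subpanel. Repeated tests are the mean of two experiments.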

Melanoma cell line = assay: Cytotoxicity against human melanoma cells after 48 hrs by SRB assay; format: functional; in short: as §2
Leukemia cell = assay: Cytotoxicity against human leukemia cells after 48 hrs by SRB assay; format: functional; in short: as §2
NSCLC = assay: Cytotoxicity against human NSCLC cells after 48 hrs by SRB assay; format: functional; in short: as §2
[6] = Cytotoxicity against human COLON cells after 48 hrs by SRB assay; format: functional; in short: as §2
Ovarian carcinoma cell = assay: Cytotoxicity against human ovarian cancer cells after 48 hrs by SRB assay; format: functional; in short: as §2
Renal cancer cell line = assay: Cytotoxicity against human renal cancer cells after 48 hrs by SRB assay; format: functional; in short: as §2
Prostatic carcinoma cell = assay: Cytotoxicity against human prostate cancer cells after 48 hrs by SRB assay; format: functional; in short: as §2
Breast carcinoma cell = assay: Cytotoxicity against human breast cancer cells after 48 hrs by SRB assay; format: functional; in short: as §2
[7] = Cytotoxicity against human PBL after 72 hrs by MTT assay; format: cell-based; details: peripheral blood lymphocytes (PBL)
In short: (§3)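 Lymphocytes from healthy donors were isolated on a Lymphoprep gradient and held overnight in RPMI-1640 with 10% FBS. Non-adherent cells were set at 5×10^5 cells/mL, either resting or stimulated with 2.5 μg/mL PHA. Cells were exposed to a range of compound concentrations for 72 h and viability read by MTT. GI50 is the mean ± SEM of three separate experiments.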

[8] = Cytotoxicity against human PHA-stimulated PBL after 72 hrs by MTT assay; format: cell-based; details: PHA-stimulated peripheral blood lymphocytes (PBL); in short: as §3
Tubulin = Tubulin (Bos taurus, UniProt Q6B856+Q862L2+Q862F3); assay: Inhibition of bovine brain tubulin polymerization after 20 mins by spectrophotometric analysis
In short: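 Bovine brain tubulin (10 μM) in glutamate buffer preincubated with varying compound levels at 30 °C, then chilled to 0 °C. GTP added to 0.4 mM final, then warmed to 30 °C. Assembly followed by turbidity at 350 nm. IC50 is the concentration halving the extent of assembly after 20 min.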

Tubulin (Bos taurus) [9] = molecular target: T1, Tubulin (Bos taurus) (UniProt Q6B856+Q862L2+Q862F3); assay: Inhibition of [3H]colchicine binding to bovine brain tubulin at 5 uM after 20 mins relative to control
In short: (§4)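 Reaction mixtures held 1 μM tubulin, 5 μM [³H]colchicine and test compound at 5 or 50 μM. Read-out was percent inhibition of colchicine binding.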

Tubulin (Bos taurus) [10] = molecular target: T1, Tubulin (Bos taurus); assay: Inhibition of [3H]colchicine binding to bovine brain tubulin at 50 uM after 20 mins relative to control; in short: as §4
HeLa [11] = assay: Cell cycle arrest in human HeLa cells assessed as accumulation of cells at G2/M phase after 24 hrs by propidium iodide staining-based flow cytometric analysis; format: functional
In short: (§5)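 Cells exposed to a range of concentrations for 24 h (HeLa at 5×10^5 cells), then fixed in ice-cold 70% ethanol. Lysis buffer with RNase A and 0.1% Triton X-100 was applied before PI staining. DNA content was read by flow cytometry and G1/S/G2/M fractions taken from DNA histograms. Mean ± SEM of two independent experiments.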

HT-29 [12] = assay: Cell cycle arrest in human HT-29 cells assessed as accumulation of cells at G2/M phase after 24 hrs by propidium iodide staining-based flow cytometric analysis; format: functional; in short: as §5
A549 [13] = assay: Cell cycle arrest in human A549 cells assessed as accumulation of cells at G2/M phase after 24 hrs by propidium iodide staining-based flow cytometric analysis; format: functional; in short: as §5
HeLa [14] = assay: Cell cycle arrest in human HeLa cells assessed as reduction in accumulation of cells at G1 phase up to 1000 nM after 24 hrs by propidium iodide staining-based flow cytometric analysis; format: functional; in short: as §5
HT-29 [15] = assay: Cell cycle arrest in human HT-29 cells assessed as reduction in accumulation of cells at G1 phase up to 1000 nM after 24 hrs by propidium iodide staining-based flow cytometric analysis; format: functional; in short: as §5
A549 [16] = assay: Cell cycle arrest in human A549 cells assessed as reduction in accumulation of cells at G1 phase up to 600 nM after 24 hrs by propidium iodide staining-based flow cytometric analysis; format: functional; in short: as §5
HeLa [17] = assay: Cell cycle arrest in human HeLa cells assessed as reduction in accumulation of cells at S phase up to 1000 nM after 24 hrs by propidium iodide staining-based flow cytometric analysis; format: functional; in short: as §5
HT-29 [18] = assay: Cell cycle arrest in human HT-29 cells assessed as reduction in accumulation of cells at S phase up to 1000 nM after 24 hrs by propidium iodide staining-based flow cytometric analysis; format: functional; in short: as §5
A549 [19] = assay: Cell cycle arrest in human A549 cells assessed as reduction in accumulation of cells at S phase up to 600 nM after 24 hrs by propidium iodide staining-based flow cytometric analysis; format: functional; in short: as §5
HeLa [20] = assay: Cell cycle arrest in human HeLa cells assessed as decrease in p-cdc25c expression at 50 to 250 nM after 24 hrs by Western blot analysis; format: functional, cell-based
In short: (§6)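 HeLa cells treated 24 h, washed in ice-cold PBS and lysed on ice 30 min. Lysates were spun at 15000 x g, 4 °C. 10 µg protein run on SDS-PAGE and blotted to PVDF. Blots were blocked in 5% BSA overnight at 4 °C and probed 2 h at room temperature. Detection by HRP-secondary and ECL, with bands normalized to β-actin as fold of untreated. Three independent experiments, one-way ANOVA/Dunnett.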

A549 [21] = assay: Induction of apoptosis in human A549 cells at 100 nM after 24 to 48 hrs by Annexin V-FITC/propidium iodide staining-based flow cytometric analysis; format: functional, cell-based
In short: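 A549 cells treated 24 or 48 h at 12.5–100 nM, then double-stained with annexin-V-FITC and PI. Phosphatidylserine exposure was read by flow cytometry. Mean ± SEM of three independent experiments.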

HeLa [22] = assay: Induction of mitochondrial membrane depolarization in human HeLa cells at 250 to 500 nM after 6 to 48 hrs by JC-1 staining-based assay; format: functional, cell-based; details: TDE = time-dependent effect
In short: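 HeLa cells treated at 250-500 nM for 6, 12, 24 or 48 h, then stained with JC-1. Percentage of cells with low mitochondrial membrane potential measured by flow cytometry. Mean ± SEM of three independent experiments.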

HeLa [23] = assay: Induction of ROS generation in human HeLa cells at 250 nM after 12 to 24 hrs by H2-DCFDA staining-based assay; format: functional, cell-based
In short: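 HeLa cells treated 6, 12, 24 or 48 h, then loaded with H2-DCFDA and analysed by flow cytometry for ROS. Mean ± SEM of three independent experiments, compared against control.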

HeLa [24] = assay: Induction of apoptosis in human HeLa cells assessed as increase in caspase-9 activity at 50 to 250 nM after 24 hrs by Western blot analysis; format: functional, cell-based; in short: as §6
HeLa [25] = assay: Induction of apoptosis in human HeLa cells assessed as increase in caspase-3 activity at 50 to 250 nM after 24 hrs by Western blot analysis; format: functional, cell-based; in short: as §6
HeLa [26] = assay: Induction of apoptosis in human HeLa cells assessed as decrease in Mcl-1 levels at 50 to 250 nM after 24 hrs by Western blot analysis; format: functional, cell-based; in short: as §6
HeLa [27] = assay: Induction of apoptosis in human HeLa cells assessed as decrease in Bcl-2 levels at 50 to 250 nM after 24 hrs by Western blot analysis; format: functional, cell-based; in short: as §6
[28] = read-out: LC50 (the source's name)

Structure (SMILES): COc1ccc(/C=C\c2cc(OC)c(OC)c(OC)c2)cc1O [COMBRETASTATIN A4]
- Activity (K562 [1]): Dose-dependent effect
- Activity (K562 [2]): 15%
- Activity (K562 [3]): 32%
- Activity (K562 [4]): 61%
- inhibition in vivo at 30 mg/kg (B16-BL6): 16 to 18%
- inhibition in vivo at 30 mg/kg (E0771): 30.9%
- IC50 (K562 [5]): 0.004 µM

Structure (SMILES): O=C1Nc2c(ccc3ccccc23)/C1=C\c1c(-c2cccnc2)nc2sccn12
- GI50 (CNS carcinoma cell): 1.16 µM
- TGI (CNS carcinoma cell): 13.9 µM
- CC50 (CNS carcinoma cell; [28]): 47.5 µM
- GI50 (Melanoma cell line): 1.65 µM
- TGI (Melanoma cell line): 17.6 µM
- CC50 (Melanoma cell line; [28]): 66.5 µM
- GI50 (Leukemia cell): 0.11 µM
- TGI (Leukemia cell): 46.4 µM
- GI50 (NSCLC): 1.78 µM
- LC50 (NSCLC): 61.7 µM
- TGI (NSCLC): 16.2 µM
- GI50 [6]: 0.15 µM
- TGI [6]: 9.42 µM
- CC50 [6, 28]: 49 µM
- GI50 (Ovarian carcinoma cell): 1.21 µM
- LC50 (50% lethal concentration) (Ovarian carcinoma cell): 41.2 µM
- TGI (Ovarian carcinoma cell): 12.3 µM
- GI50 (Renal cancer cell line): 1.24 µM
- LC50 (50% lethal concentration) (Renal cancer cell line): 49.2 µM
- TGI (Renal cancer cell line): 15.9 µM
- GI50 (Prostatic carcinoma cell): 0.1 µM
- TGI (Prostatic carcinoma cell): 11.1 µM
- CC50 (Prostatic carcinoma cell; [28]): 33.4 µM
- GI50 (Breast carcinoma cell): 0.26 µM
- LC50 (concentration killing 50% of cells) (Breast carcinoma cell): 70.8 µM
- TGI (Breast carcinoma cell): 20.1 µM
- GI50 at 72 h [7]: 3.1 µM
- GI50 at 72 h [8]: 2.5 µM
- IC50 (Tubulin): 2.2 µM
- inhibition (Tubulin (Bos taurus) [9]): 31%
- inhibition (Tubulin (Bos taurus) [10]): 56%
- Activity (HeLa [11]): Dose-dependent effect
- Activity (HT-29 [12]): Dose-dependent effect
- Activity (A549 [13]): Dose-dependent effect
- Activity (HeLa [14]): Active
- Activity (HT-29 [15]): Active
- Activity (A549 [16]): Active
- Activity (HeLa [17]): Active
- Activity (HT-29 [18]): Active
- Activity (A549 [19]): Active
- Activity (K562 [1]): Dose-dependent effect
- Activity (K562 [2]): 22%
- Activity (K562 [3]): 64%
- Activity (K562 [4]): 78%
- Activity (HeLa [20]): Active
- Activity (A549 [21]): Active
- Activity (HeLa [22]): Tde
- Activity (HeLa [23]): Active
- Activity (HeLa [24]): Active
- Activity (HeLa [25]): Active
- Activity (HeLa [26]): Active
- Activity (HeLa [27]): Active
- IC50 (K562 [5]): 0.2 µM
